Measurements: ChEMBL document CHEMBL1128719, “The synthesis, structure-activity, and structure-side effect relationships of a series of 8-alkoxy- and 5-amino-8-alkoxyquinolone antibacterial agents” (J Med Chem, 1995)
In brackets after ≈: the same amount, converted by molar mass.

Assays:
[1] = tested on: V79; test: Clonogenic cytotoxicity against Chinese hamster V-79 cells; format: functional, cell-based; conditions: Cricetulus griseus
[2] = tested on: Cutibacterium acnes; test: In vitro antibacterial activity was tested for Propion acnes PA5-1; format: functional
Procedure, shortened: (§1)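 Microtitration (microdilution) MIC determination in μg/mL against a panel of Gram-positive, Gram-negative and anaerobic organisms. Values come from duplicate or triplicate experiments and are stated accurate to ±50%.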

[3] = tested on: Peptoniphilus asaccharolyticus; test: In vitro antibacterial activity was tested for Pepto asac PA 3-1; format: functional; procedure, shortened: as §1
[4] = tested on: Providencia rettgeri; test: In vitro antibacterial activity was tested for Providencia rettgeri H1771; format: functional; procedure, shortened: as §1
[5] = tested on: Bacteroides fragilis; test: In vitro antibacterial activity against Bacteroides fragilis BFA; format: functional; procedure, shortened: as §1
[6] = tested on: Enterobacter cloacae; test: In vitro antibacterial activity was tested for Enterobacter cloacae HA2646; format: functional
[7] = tested on: Clostridium perfringens; test: In vitro antibacterial activity against Clostridium perfringens CP 3-1; format: functional
[8] = tested on: Staphylococcus aureus; test: In vitro antibacterial activity was tested for Staphylococcus aureus UC-76; format: functional; procedure, shortened: as §1
[9] = tested on: Streptococcus pyogenes; test: In vitro antibacterial activity was tested for Streptococcus pyogenes C203; format: functional; procedure, shortened: as §1
[10] = tested on: Clostridioides difficile; test: In vitro antibacterial activity was tested for Clostridium diff CD1-1; format: functional
[11] = tested on: Klebsiella pneumoniae; test: In vitro antibacterial activity was tested for Klebsiella pneumoniae MGH-2; format: functional; procedure, shortened: as §1
[12] = tested on: Enterococcus faecalis; test: In vitro antibacterial activity was tested for Streptococcus faecalis MGH-2; format: functional; procedure, shortened: as §1
[13] = tested on: Streptococcus pneumoniae; test: In vitro antibacterial activity was tested for Streptococcus pneumoniae SV-1; format: functional; procedure, shortened: as §1
[14] = tested on: Staphylococcus aureus; test: In vitro antibacterial activity was tested for Staphylococcus aureus H228; format: functional; procedure, shortened: as §1
[15] = tested on: Escherichia coli; test: In vitro antibacterial activity was tested for Escherichia coli H560; format: functional; procedure, shortened: as §1
[16] = tested on: Escherichia coli; test: In vitro antibacterial activity was tested for Escherichia coli Vogel; format: functional; procedure, shortened: as §1
[17] = tested on: Pseudomonas aeruginosa; test: In vitro antibacterial activity was tested for Pseudomonas aeruginosa UI-18; format: functional; procedure, shortened: as §1

| Compound | IC50 [1] | MIC [2] | MIC [3] | MIC [4] | MIC [5] | MIC [6] | MIC [7] | MIC [8] | MIC [9] | MIC [10] | MIC [11] | MIC [12] | MIC [13] | MIC [14] | MIC [15] | MIC [16] | MIC [17] |
| --- | --- | --- | --- | --- | --- | --- | --- | --- | --- | --- | --- | --- | --- | --- | --- | --- | --- |
| COc1c(N2CCC(C)(CN)C2)c(F)c(N)c2c(=O)c(C(=O)O)cn(C3CC3)c12 (stereo unspecified) | 140 µg/mL (≈ 346 µM) | 1.6 µg/mL (≈ 3.96 µM) | 0.8 µg/mL (≈ 1.98 µM) | 0.8 µg/mL (≈ 1.98 µM) | 1.6 µg/mL (≈ 3.96 µM) | 0.1 µg/mL (≈ 0.247 µM) | 0.8 µg/mL (≈ 1.98 µM) | 0.006 µg/mL (≈ 0.0148 µM) | 0.025 µg/mL (≈ 0.0618 µM) | 1.6 µg/mL (≈ 3.96 µM) | 0.2 µg/mL (≈ 0.495 µM) | 0.05 µg/mL (≈ 0.124 µM) | 0.013 µg/mL (≈ 0.0321 µM) | 0.025 µg/mL (≈ 0.0618 µM) | 0.05 µg/mL (≈ 0.124 µM) | 0.1 µg/mL (≈ 0.247 µM) | 3.1 µg/mL (≈ 7.66 µM) |
| CCOc1c(N2CCCC(CN)C2)c(F)cc2c(=O)c(C(=O)O)cn(C3CC3)c12 (stereo unspecified) | 63 µg/mL (≈ 156 µM) | 3.1 µg/mL (≈ 7.68 µM) | 0.4 µg/mL (≈ 0.991 µM) | > 3.1 µg/mL | 3.1 µg/mL (≈ 7.68 µM) | 0.4 µg/mL (≈ 0.991 µM) | 0.4 µg/mL (≈ 0.991 µM) | 0.013 µg/mL (≈ 0.0322 µM) | 0.025 µg/mL (≈ 0.062 µM) | 3.1 µg/mL (≈ 7.68 µM) | 0.8 µg/mL (≈ 1.98 µM) | 0.05 µg/mL (≈ 0.124 µM) | 0.025 µg/mL (≈ 0.062 µM) | 0.05 µg/mL (≈ 0.124 µM) | 0.1 µg/mL (≈ 0.248 µM) | 0.2 µg/mL (≈ 0.496 µM) | > 3.1 µg/mL |
| CCOc1c(N2CCNC(C)C2)c(F)cc2c(=O)c(C(=O)O)cn(C3CC3)c12 (stereo unspecified) | – | 3.1 µg/mL (≈ 7.96 µM) | 1.6 µg/mL (≈ 4.11 µM) | 0.4 µg/mL (≈ 1.03 µM) | 3.1 µg/mL (≈ 7.96 µM) | 0.1 µg/mL (≈ 0.257 µM) | 0.8 µg/mL (≈ 2.05 µM) | 0.05 µg/mL (≈ 0.128 µM) | 0.2 µg/mL (≈ 0.514 µM) | 6.3 µg/mL (≈ 16.2 µM) | 0.2 µg/mL (≈ 0.514 µM) | 0.2 µg/mL (≈ 0.514 µM) | 0.05 µg/mL (≈ 0.128 µM) | 0.2 µg/mL (≈ 0.514 µM) | 0.05 µg/mL (≈ 0.128 µM) | 0.1 µg/mL (≈ 0.257 µM) | 3.1 µg/mL (≈ 7.96 µM) |
| CCOc1c(N2CCC(C)(CN)C2)c(F)c(N)c2c(=O)c(C(=O)O)cn(C3CC3)c12 (stereo unspecified) | – | 3.1 µg/mL (≈ 7.41 µM) | 0.8 µg/mL (≈ 1.91 µM) | 1.6 µg/mL (≈ 3.82 µM) | 3.1 µg/mL (≈ 7.41 µM) | 0.4 µg/mL (≈ 0.956 µM) | 0.4 µg/mL (≈ 0.956 µM) | 0.025 µg/mL (≈ 0.0597 µM) | 0.1 µg/mL (≈ 0.239 µM) | 6.3 µg/mL (≈ 15.1 µM) | 0.8 µg/mL (≈ 1.91 µM) | 0.1 µg/mL (≈ 0.239 µM) | 0.05 µg/mL (≈ 0.119 µM) | 0.1 µg/mL (≈ 0.239 µM) | 0.1 µg/mL (≈ 0.239 µM) | 0.2 µg/mL (≈ 0.478 µM) | 3.1 µg/mL (≈ 7.41 µM) |
| COc1c(N2CCC(CN)C2)c(F)cc2c(=O)c(C(=O)O)cn(C3CC3)c12 (stereo unspecified) | – | 0.2 µg/mL (≈ 0.533 µM) | 0.2 µg/mL (≈ 0.533 µM) | 0.1 µg/mL (≈ 0.266 µM) | 0.2 µg/mL (≈ 0.533 µM) | 0.05 µg/mL (≈ 0.133 µM) | 0.1 µg/mL (≈ 0.266 µM) | 0.003 µg/mL (≈ 0.00799 µM) | 0.003 µg/mL (≈ 0.00799 µM) | 0.2 µg/mL (≈ 0.533 µM) | 0.1 µg/mL (≈ 0.266 µM) | 0.013 µg/mL (≈ 0.0346 µM) | 0.003 µg/mL (≈ 0.00799 µM) | 0.025 µg/mL (≈ 0.0666 µM) | 0.025 µg/mL (≈ 0.0666 µM) | 0.05 µg/mL (≈ 0.133 µM) | 0.8 µg/mL (≈ 2.13 µM) |
| COc1c(N2CCN(C)CC2)c(F)cc2c(=O)c(C(=O)O)cn(C3CC3)c12 | – | 0.4 µg/mL (≈ 1.07 µM) | 1.6 µg/mL (≈ 4.26 µM) | 0.4 µg/mL (≈ 1.07 µM) | 0.2 µg/mL (≈ 0.533 µM) | 0.1 µg/mL (≈ 0.266 µM) | 0.2 µg/mL (≈ 0.533 µM) | 0.05 µg/mL (≈ 0.133 µM) | 0.1 µg/mL (≈ 0.266 µM) | 0.8 µg/mL (≈ 2.13 µM) | 0.2 µg/mL (≈ 0.533 µM) | 0.2 µg/mL (≈ 0.533 µM) | 0.1 µg/mL (≈ 0.266 µM) | 0.1 µg/mL (≈ 0.266 µM) | 0.1 µg/mL (≈ 0.266 µM) | 0.1 µg/mL (≈ 0.266 µM) | 0.8 µg/mL (≈ 2.13 µM) |
| CCNCC1CCN(c2c(F)cc3c(=O)c(C(=O)O)cn(C4CC4)c3c2OC)C1 (stereo unspecified) | – | 0.4 µg/mL (≈ 0.991 µM) | 0.2 µg/mL (≈ 0.496 µM) | 0.4 µg/mL (≈ 0.991 µM) | 0.4 µg/mL (≈ 0.991 µM) | 0.1 µg/mL (≈ 0.248 µM) | 0.05 µg/mL (≈ 0.124 µM) | 0.006 µg/mL (≈ 0.0149 µM) | 0.013 µg/mL (≈ 0.0322 µM) | 0.2 µg/mL (≈ 0.496 µM) | 0.2 µg/mL (≈ 0.496 µM) | 0.025 µg/mL (≈ 0.062 µM) | 0.013 µg/mL (≈ 0.0322 µM) | 0.025 µg/mL (≈ 0.062 µM) | 0.05 µg/mL (≈ 0.124 µM) | 0.1 µg/mL (≈ 0.248 µM) | 1.6 µg/mL (≈ 3.97 µM) |
| CCOc1c(N2CCCC(N)C2)c(F)c(N)c2c(=O)c(C(=O)O)cn(C3CC3)c12 (stereo unspecified) | – | 3.1 µg/mL (≈ 7.66 µM) | 0.8 µg/mL (≈ 1.98 µM) | 0.8 µg/mL (≈ 1.98 µM) | 3.1 µg/mL (≈ 7.66 µM) | 0.2 µg/mL (≈ 0.495 µM) | 0.4 µg/mL (≈ 0.989 µM) | 0.013 µg/mL (≈ 0.0321 µM) | 0.05 µg/mL (≈ 0.124 µM) | 6.3 µg/mL (≈ 15.6 µM) | 0.4 µg/mL (≈ 0.989 µM) | 0.1 µg/mL (≈ 0.247 µM) | 0.025 µg/mL (≈ 0.0618 µM) | 0.05 µg/mL (≈ 0.124 µM) | 0.1 µg/mL (≈ 0.247 µM) | 0.2 µg/mL (≈ 0.495 µM) | 3.1 µg/mL (≈ 7.66 µM) |
| COc1c(N2CC[C@H](N)C2)c(F)cc2c(=O)c(C(=O)O)cn(C3CC3)c12 | 32 µg/mL (≈ 88.6 µM) | 0.4 µg/mL (≈ 1.11 µM) | 0.8 µg/mL (≈ 2.21 µM) | 0.1 µg/mL (≈ 0.277 µM) | 0.2 µg/mL (≈ 0.553 µM) | 0.025 µg/mL (≈ 0.0692 µM) | 0.2 µg/mL (≈ 0.553 µM) | 0.013 µg/mL (≈ 0.036 µM) | 0.025 µg/mL (≈ 0.0692 µM) | 0.2 µg/mL (≈ 0.553 µM) | 0.05 µg/mL (≈ 0.138 µM) | 0.05 µg/mL (≈ 0.138 µM) | 0.025 µg/mL (≈ 0.0692 µM) | 0.05 µg/mL (≈ 0.138 µM) | 0.025 µg/mL (≈ 0.0692 µM) | 0.025 µg/mL (≈ 0.0692 µM) | 0.4 µg/mL (≈ 1.11 µM) |
| CCNCC1CCCN(c2c(F)cc3c(=O)c(C(=O)O)cn(C4CC4)c3c2OCC)C1 (stereo unspecified) | 460 µg/mL (≈ 1070 µM) | 3.1 µg/mL (≈ 7.18 µM) | 0.4 µg/mL (≈ 0.927 µM) | > 3.1 µg/mL | 3.1 µg/mL (≈ 7.18 µM) | 1.6 µg/mL (≈ 3.71 µM) | 0.4 µg/mL (≈ 0.927 µM) | 0.05 µg/mL (≈ 0.116 µM) | 0.1 µg/mL (≈ 0.232 µM) | 3.1 µg/mL (≈ 7.18 µM) | 3.1 µg/mL (≈ 7.18 µM) | 0.2 µg/mL (≈ 0.463 µM) | 0.1 µg/mL (≈ 0.232 µM) | 0.2 µg/mL (≈ 0.463 µM) | 0.8 µg/mL (≈ 1.85 µM) | 0.8 µg/mL (≈ 1.85 µM) | > 3.1 µg/mL |
| COc1c(N2CCCC(CN)C2)c(F)c(N)c2c(=O)c(C(=O)O)cn(C3CC3)c12 (stereo unspecified) | 140 µg/mL (≈ 346 µM) | 1.6 µg/mL (≈ 3.96 µM) | 0.8 µg/mL (≈ 1.98 µM) | 0.8 µg/mL (≈ 1.98 µM) | 3.1 µg/mL (≈ 7.66 µM) | 0.2 µg/mL (≈ 0.495 µM) | 0.2 µg/mL (≈ 0.495 µM) | 0.006 µg/mL (≈ 0.0148 µM) | 0.025 µg/mL (≈ 0.0618 µM) | 1.6 µg/mL (≈ 3.96 µM) | 0.4 µg/mL (≈ 0.989 µM) | 0.025 µg/mL (≈ 0.0618 µM) | 0.025 µg/mL (≈ 0.0618 µM) | 0.05 µg/mL (≈ 0.124 µM) | 0.1 µg/mL (≈ 0.247 µM) | 0.1 µg/mL (≈ 0.247 µM) | 3.1 µg/mL (≈ 7.66 µM) |
